Consider 24 compounds from ChEMBL document CHEMBL1131007, “5-Fluoro-2-methyl-N-[4-(5H-pyrrolo[2,1-c]-[1, 4]benzodiazepin-10(11H)-ylcarbonyl)-3-chlorophenyl]benzamide (VPA-985): an orally active arginine vasopressin antagonist with selectivity for V2 receptors” (J Med Chem, 1998).

For test [1], the species on record is Homo sapiens. Briefly: Relative affinity for human vasopressin receptors V1a and V2. In a few lines:
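Ratio from IC50 values: V1a by displacement of 3H-AVP or 3H-[d(CH2)5 1Tyr(Me)2,Arg8]-AVP from human platelet membranes; V2 by displacement of 3H-AVP from membranes of murine fibroblast LV2 cells expressing human V2 receptors.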

In test [2] the test system is Rattus norvegicus. Briefly: Urinary osmolality from urine collected from rat at 10 mg/kg.
The target of test [3] is Vasopressin V2 receptor (Homo sapiens, UniProt P30518). Put plainly: Displacement of [3H]AVP from human V2 receptor expressed in murine fibroblast cell line (LV2) membranes. Type of test: cell-based. In a few lines:
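Membranes from murine fibroblast line LV2 expressing human V2 receptors; displacement of specific 3H-AVP binding. IC50 given as group mean ± SEM where two or three separate determinations were made.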

The target in test [4] is Vasopressin V1a receptor (Homo sapiens, UniProt P37288). Briefly: Displacement of [3H]AVP from vasopressin receptor (V1a) from human platelet membranes. The essentials:
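Membranes from human platelets; displacement of specific binding of 3H-AVP or 3H-[d(CH2)5 1Tyr(Me)2,Arg8]-AVP at V1a sites. IC50 given as group mean ± SEM where two or three separate determinations were made.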

Test [5] deals with Rattus norvegicus. Put plainly: Urinary osmolality from urine collected from rat at 3 mg/kg. Type of test: functional. In a few lines:
(§1)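 Conscious rats with free access to water before and during the test, given compound in 20% DMSO in aqueous 2.5% preboiled starch (compound first dissolved in DMSO). Urine volume over 4 h and urinary osmolality (mOsm/kg) measured.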

The subject of test [6] is Rattus norvegicus. Briefly: Urine volume collected after 10 mg/kg of drug administration into 6 rats. The test is classed as functional. In a few lines: (§2)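 Conscious rats with water access before but not during the test. Given AVP 0.4 μg/kg ip in peanut oil, then deionized water 30 mL/kg by gavage 20 min later, then vehicle or compound 20 min after that. Vehicle was 20% DMSO in 2.5% preboiled starch. Urine volume over 4 h and osmolality measured.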

For test [7], the system named is Rattus norvegicus. Briefly: Urine volume collected after 1 mg/kg of drug administration into 8 rats. (Conscious rats free access to water before but not during the experiment). The test is classed as functional. The essentials: as §2
The target in test [8] is Vasopressin V1a receptor (Rattus norvegicus, UniProt P30560). Briefly: Displacement of (Phe-3,4,5-H) Vasopressin from V1a receptor from rat liver membranes. The test is classed as cell membranes, Membrane.
Vasopressin V1a receptor (Rattus norvegicus, UniProt P30560), sequence (P30560 whole entry): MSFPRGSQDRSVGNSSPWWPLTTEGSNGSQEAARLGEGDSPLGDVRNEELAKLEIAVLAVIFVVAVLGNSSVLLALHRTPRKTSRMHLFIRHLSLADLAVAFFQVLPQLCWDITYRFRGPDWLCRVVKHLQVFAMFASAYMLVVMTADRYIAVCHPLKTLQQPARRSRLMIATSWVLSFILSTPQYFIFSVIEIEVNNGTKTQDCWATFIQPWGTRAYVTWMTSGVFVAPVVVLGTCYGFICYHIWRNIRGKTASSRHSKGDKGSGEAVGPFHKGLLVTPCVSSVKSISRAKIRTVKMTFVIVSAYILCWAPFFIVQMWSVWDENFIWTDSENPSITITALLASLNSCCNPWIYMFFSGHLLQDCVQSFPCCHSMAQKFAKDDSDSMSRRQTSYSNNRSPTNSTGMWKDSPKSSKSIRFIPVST
Test [9] has as its system Rattus norvegicus. Briefly: Urinary osmolality from urine collected from rat at 1 mg/kg in second experiment. Type of test: functional. In a few lines: as §2
The subject of test [10] is Rattus norvegicus. Put plainly: Urine volume collected after 10 mg/kg of drug administration into 13 rats. (Conscious rats free access to water before and after during the experiment). Type of test: functional. The essentials: as §1
Test [11] concerns Rattus norvegicus. Briefly: Urinary osmolality from urine collected from rat at 3 mg/kg in second experiment. The test is classed as functional. In a few lines: as §2
The subject of test [12] is Rattus norvegicus. Briefly: Urine volume collected after 1 mg/kg of drug administration into 6 rats. The test is classed as functional. In a few lines:
as §1

The target of test [13] is Vasopressin receptor (Rattus norvegicus) (UniProt P48974+P30560+Q00788). Put plainly: Relative affinity for rat vasopressin receptors V1a and V2. The test is classed as protein assay.
Test [14] has as its system Rattus norvegicus. Put plainly: Urine volume collected after 3 mg/kg of drug administration into 10 rat. Type of test: functional. The essentials:
as §2

The test system of test [15] is Rattus norvegicus. Put plainly: Urinary osmolality from urine collected from rat at 1 mg/kg. The test is classed as functional. In a few lines:
as §1

Test [16] has as its system Rattus norvegicus. Briefly: Urinary osmolality from urine collected from rat at 10 mg/kg in second experiment. The test is classed as functional. In a few lines: as §2
The test system of test [17] is Rattus norvegicus. Put plainly: Urine volume collected after 3 mg/kg of drug administration into 15 rats. Type of test: functional. The essentials:
as §1

The subject of test [18] is Rattus norvegicus. Put plainly: Urinary osmolality from urine collected from rat at 10 mg/kg. Type of test: functional. In a few lines:
as §1

Test [19] deals with Rattus norvegicus. Briefly: Urine volume collected after 10 mg/kg of drug administration into 4 rats. Type of test: functional. The essentials: as §2
The target of test [20] is Vasopressin V2 receptor (Rattus norvegicus, UniProt Q00788). Put plainly: Displacement of [3H]AVP from vasopressin V2 receptor of rat kidney medulla.
Vasopressin V2 receptor (Rattus norvegicus, UniProt Q00788), sequence (Q00788 whole entry): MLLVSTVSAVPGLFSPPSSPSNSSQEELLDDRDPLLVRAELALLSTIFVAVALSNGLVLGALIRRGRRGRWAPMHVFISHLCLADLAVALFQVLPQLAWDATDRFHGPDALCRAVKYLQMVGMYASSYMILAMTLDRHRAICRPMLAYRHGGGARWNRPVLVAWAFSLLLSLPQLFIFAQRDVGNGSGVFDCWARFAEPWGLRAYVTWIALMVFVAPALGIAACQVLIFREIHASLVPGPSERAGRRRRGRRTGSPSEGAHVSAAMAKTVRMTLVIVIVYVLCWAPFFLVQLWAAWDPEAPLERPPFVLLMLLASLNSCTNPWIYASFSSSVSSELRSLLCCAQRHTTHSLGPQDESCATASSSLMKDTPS
For test [21], the system named is Rattus norvegicus. Put plainly: Urine volume collected after 10 mg/kg of drug administration into 3 rats. The test is classed as functional. In a few lines:
as §2

The test system of test [22] is Rattus norvegicus. Put plainly: Urine volume collected after 3 mg/kg of drug administration into 2 rats.
Test [23] concerns Rattus norvegicus. Put plainly: Urine volume collected after 10 mg/kg of drug administration into 2 rats. Type of test: functional. The essentials:
as §2

pIC50: −log10 of the molar value.

Vasopressin V2 receptor (Homo sapiens, UniProt P30518), sequence (P30518 whole entry): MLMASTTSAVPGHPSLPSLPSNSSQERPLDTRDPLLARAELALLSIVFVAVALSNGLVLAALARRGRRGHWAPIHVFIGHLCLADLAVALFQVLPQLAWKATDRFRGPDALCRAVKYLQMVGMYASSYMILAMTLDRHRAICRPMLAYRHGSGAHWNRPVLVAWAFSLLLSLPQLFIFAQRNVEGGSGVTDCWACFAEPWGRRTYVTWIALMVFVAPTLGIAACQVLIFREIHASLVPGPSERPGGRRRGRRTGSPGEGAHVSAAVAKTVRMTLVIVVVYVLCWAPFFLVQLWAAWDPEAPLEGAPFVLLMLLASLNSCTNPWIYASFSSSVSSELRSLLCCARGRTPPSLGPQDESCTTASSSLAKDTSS
Vasopressin V1a receptor (Homo sapiens, UniProt P37288), sequence (P37288 whole entry): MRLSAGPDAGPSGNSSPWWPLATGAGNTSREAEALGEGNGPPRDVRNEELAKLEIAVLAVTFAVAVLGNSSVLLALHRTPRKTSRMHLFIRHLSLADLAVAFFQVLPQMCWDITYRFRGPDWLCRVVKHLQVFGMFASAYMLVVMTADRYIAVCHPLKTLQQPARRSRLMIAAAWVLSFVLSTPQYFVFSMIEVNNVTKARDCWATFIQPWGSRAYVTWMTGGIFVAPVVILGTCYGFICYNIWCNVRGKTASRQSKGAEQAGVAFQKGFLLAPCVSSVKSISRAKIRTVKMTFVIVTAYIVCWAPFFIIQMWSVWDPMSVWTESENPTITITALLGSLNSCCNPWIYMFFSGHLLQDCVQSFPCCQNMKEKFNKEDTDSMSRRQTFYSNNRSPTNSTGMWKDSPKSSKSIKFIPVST

On to `Cc1cccc(C(=O)Nc2ccc(C(=O)N3Cc4cccn4Cc4ccccc43)c(Cl)c2)c1C`, for which the Selectivity in test [1] was 860. This compound also returned an Osmolality in [2] of 557 mOsmol kg-1. This compound also showed a pIC50 in test [3] of 9.30.

Take `Cc1ccc(F)cc1C(=O)Nc1ccc(C(=O)N2Cc3cccn3Cc3ccccc32)cc1`: the values for the pIC50 in test [4] and in [3] were 7.70 and 8.82, respectively.

With `Cc1ccc(F)cc1C(=O)Nc1ccc(C(=O)N2Cc3cccn3Cc3ccccc32)c(Cl)c1` [LIXIVAPTAN], the Selectivity came out at 192 in test [1] and 148 in [13]. Moreover, the Osmolality in [5] is listed as 222 mOsmol kg-1; in test [9], 629 mOsmol kg-1; in test [11], 366 mOsmol kg-1; in [15], 393 mOsmol kg-1; in test [16], 302 mOsmol kg-1; in [18] it was 188 mOsmol kg-1. Also, the Urine volume was found to be 37 ml 4hr-1 in test [6]; 14 ml 4hr-1 in test [7]; 43 ml 4hr-1 in test [10]; 24 ml 4hr-1 in [12]; 30 ml 4hr-1 in [14]; 38 ml 4hr-1 in test [17]. Besides, the pIC50 was 6.47 in test [8], 6.64 in [4] and 8.92 in test [3].

In test [13], `COc1ccccc1C(=O)Nc1ccc(C(=O)N2Cc3cccn3Cc3ccccc32)cc1` had a Selectivity of 2.

`O=C(Nc1ccc(C(=O)N2Cc3cccn3Cc3ccccc32)c(Cl)c1)c1ccc(Cl)cc1Cl`: the Selectivity came to 320 in [1] and 5 in [13]. The same compound gave a Urine volume in [19] of 14 ml 4hr-1. In test [2], this compound yielded an Osmolality of 507 mOsmol kg-1. Besides, the pIC50 was 6.19 in [4] and 8.70 in [3].

Consider `Cc1cc(C(=O)N2Cc3cccn3Cc3ccccc32)ccc1NC(=O)c1ccc(Cl)cc1Cl`, for which the pIC50 in test [20] is 8.10; in [8], 7.48. Besides, the Selectivity in test [13] turned out to be 4.

`O=C(Nc1ccc(C(=O)N2Cc3cccn3Cc3ccccc32)cc1)c1ccccc1C(F)(F)F`: in test [20], the pIC50 was 7.99. Moreover, the Selectivity in test [13] stood at 3.

Take `Cc1c(F)cccc1C(=O)Nc1ccc(C(=O)N2Cc3cccn3Cc3ccccc32)c(Cl)c1`: in test [1], the Selectivity worked out at 284. In [2], this compound gave an Osmolality of 473 mOsmol kg-1. Moreover, the pIC50 was 6.27 in test [4] and 8.72 in test [3]. Further, the Urine volume in [21] was 17 ml 4hr-1.

Consider `COc1cc(Cl)ccc1C(=O)Nc1ccc(C(=O)N2Cc3cccn3Cc3ccccc32)cc1`, for which the values for the pIC50 in test [20] and in test [8] were 7.80 and 7.48, respectively. In test [13], the Selectivity was 2.

The compound `O=C(Nc1ccc(C(=O)N2Cc3cccn3Cc3ccccc32)cc1)c1ccc(F)cc1Cl` showed a Selectivity in test [1] of 2. The same compound had a pIC50 in test [4] of 8.20.

Turning to `Cc1cccc(C(=O)Nc2ccc(C(=O)N3Cc4cccn4Cc4ccccc43)cc2)c1C`, the Selectivity in [13] came out at 6.

Turning to `Cc1ccccc1C(=O)Nc1ccc(C(=O)N2CCCC(N(C)C)c3ccccc32)cc1` (stereo unspecified) [MOZAVAPTAN], the Osmolality came to 850 mOsmol kg-1 in test [5] and 352 mOsmol kg-1 in test [18]. In addition, the Urine volume in test [22] was determined as 10 ml 4hr-1; in [23] it was 23 ml 4hr-1.

On to `Cc1ccccc1C(=O)Nc1ccc(C(=O)N2Cc3cccn3Cc3ccccc32)c(Cl)c1`, for which the Selectivity amounted to 59 in [1] and 12 in test [13]. Also, the pIC50 in [4] was 7.23; in [3], 9.00.

The compound `O=C(Nc1ccc(C(=O)N2Cc3cccn3Cc3ccccc32)c(Cl)c1)c1ccc(F)cc1Cl` had a Selectivity in test [1] of 53. In addition, the pIC50 was 7.43 in test [4] and 9.15 in test [3].

Take `Cc1ccc(F)cc1C(=O)Nc1ccc(C(=O)N2Cc3cccn3Cc3ccccc32)c(C)c1`: the Selectivity in [1] was found to be 80. Moreover, the pIC50 in test [4] was 6.92; in test [3] it was 8.68.

`O=C(Nc1ccc(C(=O)N2Cc3cccn3Cc3ccccc32)cc1)c1ccccc1Cl` showed a pIC50 in test [20] of 8.34. Further, the Selectivity in [13] is 2.

In [13], `Cc1c(F)cccc1C(=O)Nc1ccc(C(=O)N2Cc3cccn3Cc3ccccc32)cc1` returned a Selectivity of 7.

In test [20], `Cc1ccccc1C(=O)Nc1ccc(C(=O)N2Cc3cccn3Cc3ccccc32)cc1` had a pIC50 of 8.39. Also, the Selectivity in [13] is 9.

Consider `COc1cc(NC(=O)c2cc(F)ccc2C)ccc1C(=O)N1Cc2cccn2Cc2ccccc21`, for which the Selectivity in [1] came to 8. Moreover, the pIC50 in test [3] was 8.70.

As to `COc1cc(C(=O)N2Cc3cccn3Cc3ccccc32)ccc1NC(=O)c1ccc(Cl)cc1Cl`, in [1], the Selectivity is 17.

`O=C(Nc1ccc(C(=O)N2Cc3cccn3Cc3ccccc32)cc1)c1ccc(Cl)cc1Cl`: the figures for the Selectivity in test [1] and in [13] were 5 and 7, respectively. In addition, the pIC50 was 8.51 in test [20], 7.82 in test [4] and 8.49 in test [3].

In turn, `Cc1ccc(C)c(C(=O)Nc2ccc(C(=O)N3Cc4cccn4Cc4ccccc43)c(Cl)c2)c1` showed a Selectivity in test [1] of 81. In addition, the pIC50 in test [3] is 8.38.

`O=C(Nc1ccc(C(=O)N2Cc3cccn3Cc3ccccc32)c(Cl)c1)c1cccc(C(F)(F)F)c1F`: in test [1], the Selectivity is 530. In test [23], this compound came in with a Urine volume of 10 ml 4hr-1. Moreover, the pIC50 was 5.36 in test [4] and 8.08 in test [3]. In test [18], this compound returned an Osmolality of 635 mOsmol kg-1.

The compound `Cc1ccc(F)cc1C(=O)Nc1ccc(C(=O)N2Cc3cccn3Cc3ccccc32)cc1Cl` displayed a Selectivity in [1] of 6. For the same compound, the pIC50 in test [4] is 7.60.
